The chains are these.
B1: Osa-1-4 twister ribozyme (parent)
chain: CCGCCUAACACUGCCAAUGCCGGUCCCAAGCCCGGAUAAAAGUGGAGGGGGCGG

The variants in the data set derive from B1. Kind of data set: self-cleavage, relative activity (ratio to wild type); higher = more cleavage; co-transcriptional. An outline of the steps: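 The 48 positions downstream of the cleavage site in a DNA template for a 54-nucleotide Oryza sativa twister ribozyme carried 97 % wild-type base and 1 % of each other base. After in vitro transcription (2 h, 37 °C) with co-transcriptional self-cleavage, the RNA was reverse-transcribed with a template-switching oligonucleotide, PCR-amplified and deep-sequenced. Relative activity is the fraction cleaved, judged by reads with or without upstream sequence and normalised to wild type.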
In the case of A8U G47C, the self-cleavage is 0.05.
On to A8U G47U, for which the self-cleavage came to 0.05.
Under A8U G47A stands 0.06.
C9A G35U: the self-cleavage amounted to 0.32.
With C9A G35A, the self-cleavage is 0.24.
Under C9A G35C stands 0.11; under A8G U12G, 0.15.
Take A8G U12C: the self-cleavage amounted to 0.12.
Under A8G U12A stands 0.16; under A8G G47U, 0.1.
For A8G G47C, the self-cleavage came out at 0.07.
Under A8G G47A stands 0.11; under A8U U18C, 0.26.
Under A8U U18G stands 0.56.
Under A8U U18A stands 0.39.
As to A8U G23A, the self-cleavage stood at 0.08.
On to A8U G23U, for which the self-cleavage came out at 0.03.
Take A8U G23C: the self-cleavage was found to be 0.04.
Under A8U C14G stands 0.05; under A8U C14U, 0.1.
Under A8U C14A stands 0.04; under A8U C26A, 0.03.
Under A8U C26G stands 0.05.
As for A8U C26U, the self-cleavage came to 0.12.
As for A8U C33U, the self-cleavage was 0.09.
Under A8U C33A stands 0.05; under A8U C33G, 0.04; under A8G G48U, 0.04.
Under A8G G48C stands 0.05.
Regarding A8G G48A, the self-cleavage stood at 0.06.
C9G G48A: the self-cleavage is 0.07.
In the case of C9G G48C, the self-cleavage was determined as 0.08.
Under C9G G48U stands 0.06; under C9A G13U, 0.04.
With C9A G13C, the self-cleavage stood at 0.03.
As for C9A G13A, the self-cleavage was 0.02.
With C9G G51C, the self-cleavage was 0.06.
Under C9G G51U stands 0.12; under C9G G51A, 0.23.
Turning to C9G G50A, the self-cleavage stood at 0.48.
Under C9G G50U stands 0.84; under C9G G50C, 0.59; under C9G G42C, 0.07.
As to C9G G42U, the self-cleavage was 0.05.
Under C9G G42A stands 0.11; under C9G G34U, 0.12.
Turning to C9G G34A, the self-cleavage was 0.29.
Regarding C9G G34C, the self-cleavage was 0.3.
Under A8U G35U stands 0.18.
Under A8U G35C stands 0.08; under A8U G35A, 0.27.
Under A8U C27G stands 0.05; under A8U C27U, 0.07.
Turning to A8U C27A, the self-cleavage is 0.06.
Take A8G G53A: the self-cleavage was determined as 0.16.
For A8G G53C, the self-cleavage stood at 0.08.
Under A8G G53U stands 0.11; under A8U G53U, 0.1.
Under A8U G53A stands 0.12; under A8U G53C, 0.05.
Under C9A G45A stands 0.04.
Turning to C9A G45U, the self-cleavage is 0.03.
Under C9A G45C stands 0.01; under A8U C32A, 0.03.
In the case of A8U C32U, the self-cleavage amounted to 0.06.
On to A8U C32G, for which the self-cleavage came out at 0.07.
In the case of A8G C27U, the self-cleavage stood at 0.11.
Under A8G C27G stands 0.11; under A8G C27A, 0.14; under A8G G13U, 0.03.
A8G G13A: the self-cleavage was 0.1.
Under A8G G13C stands 0.03; under C9A G23C, 0.01; under C9A G23A, 0.06.
With C9A G23U, the self-cleavage stood at 0.02.
Consider C9A G34C, for which the self-cleavage came out at 0.08.
Consider C9A G34U, for which the self-cleavage was 0.11.
For C9A G34A, the self-cleavage stood at 0.19.
On to C9A G42C, for which the self-cleavage was 0.04.
With C9A G42U, the self-cleavage was found to be 0.03.
Turning to C9A G42A, the self-cleavage came to 0.09.
Regarding A8G C14G, the self-cleavage amounted to 0.1.
Regarding A8G C14U, the self-cleavage is 0.14.
With A8G C14A, the self-cleavage stood at 0.07.
Under A8U G42A stands 0.1; under A8U G42C, 0.06; under A8U G42U, 0.03.
Take A8G G51U: the self-cleavage was 0.11.
Under A8G G51A stands 0.22; under A8G G51C, 0.08; under A8U G50A, 0.26.
Under A8U G50U stands 0.35; under A8U G50C, 0.24; under C9A U24G, 0.07.
As for C9A U24A, the self-cleavage amounted to 0.04.
Under C9A U24C stands 0.07; under C9A U18C, 0.19.
Under C9A U18A stands 0.47.
On to C9A U18G, for which the self-cleavage was found to be 0.31.
As to A8G C11A, the self-cleavage stood at 0.15.
On to A8G C11G, for which the self-cleavage came to 0.17.
Under A8G C11U stands 0.19; under A8G G35C, 0.16.
Under A8G G35U stands 0.35; under A8G G35A, 0.4.
Under A8U G19C stands 0.03; under A8U G19A, 0.08.
Take A8U G19U: the self-cleavage came to 0.05.
Under A8U C21A stands 0.08; under A8U C21G, 0.07.
Take A8U C21U: the self-cleavage amounted to 0.28.
As to C9A G22C, the self-cleavage came to 0.03.
Regarding C9A G22U, the self-cleavage was 0.12.
Under C9A G22A stands 0.34; under A8G G54C, 0.21; under A8G G54U, 0.32.
Under A8G G54A stands 0.27.
On to C9A G48C, for which the self-cleavage was 0.02.
As to C9A G48U, the self-cleavage came to 0.02.
Turning to C9A G48A, the self-cleavage was 0.02.
For the variant A8G U43G, the self-cleavage turned out to be 0.15.
With A8G U43A, the self-cleavage turned out to be 0.23.
Under A8G U43C stands 0.14; under C9G G13C, 0.03.
Under C9G G13A stands 0.06; under C9G G13U, 0.03.
Under C9G G53U stands 0.14.
For C9G G53A, the self-cleavage was determined as 0.48.
Consider C9G G53C, for which the self-cleavage turned out to be 0.05.
With C9G G49C, the self-cleavage was determined as 0.06.
C9G G49A: the self-cleavage was 0.09.
C9G G49U: the self-cleavage amounted to 0.09.
Under A8G G45A stands 0.09; under A8G G45U, 0.14.
Under A8G G45C stands 0.05; under A8G U18C, 0.39; under A8G U18A, 0.57.
With A8G U18G, the self-cleavage worked out at 0.49.
As for A8G G22U, the self-cleavage worked out at 0.15.
On to A8G G22C, for which the self-cleavage came out at 0.07.
As for A8G G22A, the self-cleavage stood at 0.2.
A8G C15U: the self-cleavage came out at 0.13.
With A8G C15A, the self-cleavage stood at 0.12.
Take A8G C15G: the self-cleavage was 0.29.
Under A8U G51A stands 0.14; under A8U G51C, 0.04; under A8U G51U, 0.08.
Under C9A G47C stands 0.03; under C9A G47A, 0.05; under C9A G47U, 0.03.
Consider A8G, for which the self-cleavage was determined as 0.71.
Under A8U stands 0.49.
Under C9G G54C stands 0.77.
Take C9G G54A: the self-cleavage was 0.71.
C9G G54U: the self-cleavage was 0.73.
Turning to A8G G50A, the self-cleavage worked out at 0.53.
Regarding A8G G50U, the self-cleavage was determined as 0.43.
Under A8G G50C stands 0.27.
Under C9A stands 0.48; under C9G, 0.93.
Under C9A G53U stands 0.09; under C9A G53C, 0.03; under C9A G53A, 0.29.
With A8U C15A, the self-cleavage turned out to be 0.08.
Under A8U C15G stands 0.15; under A8U C15U, 0.08.
Under A8U G48C stands 0.05.

The values above are taken from the RNAGym collection of RNA variant scans (doi:10.1002/anie.201605470).
